Assay results from ChEMBL document CHEMBL3734675, “Synthesis, antimycobacterial and antibacterial activity of fluoroquinolone derivatives containing an 3-alkoxyimino-4-(cyclopropylanimo)methylpyrrolidine moiety” (2015).
In brackets after ≈: the same amount, converted by molar mass.

Columns and labels:
Format in all cases: functional
[1] = test system: Mycobacterium tuberculosis; assay: Antimycobacterial activity against Mycobacterium tuberculosis H37Rv ATCC 27294 incubated for 7 days by microplate Alamar Blue assay; details: H37Rv ATCC 27294, 168 h
In short: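 Fluorescence read-out. MIC is the lowest concentration that reduces fluorescence by at least 90% relative to the mean of replicate bacterium-only controls. Isoniazid and rifampicin were included as reference drugs.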

[2] = test system: Klebsiella pneumoniae; assay: Antibacterial activity against Klebsiella pneumoniae 14-4 after 18 to 24 hrs by two-fold serial dilution method
In short: (§1)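 Twofold serial dilution in agar media against Gram-positive and Gram-negative strains. Plates incubated at 35 °C for 18–24 h. MIC read as the lowest compound concentration giving complete inhibition of bacterial growth.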

[3] = test system: Staphylococcus epidermidis; assay: Antibacterial activity against methicillin-sensitive Staphylococcus epidermidis 14-2 after 18 to 24 hrs by two-fold serial dilution method; in short: as §1
[4] = test system: Enterococcus faecalis; assay: Antibacterial activity against Enterococcus faecalis 14-1 after 18 to 24 hrs by two-fold serial dilution method; in short: as §1
[5] = test system: Staphylococcus aureus; assay: Antibacterial activity against methicillin-resistant Staphylococcus aureus 14-5 after 18 to 24 hrs by two-fold serial dilution method
In short: (§2)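 Agar media, standard twofold serial dilution. MIC is the lowest concentration giving complete inhibition of bacterial growth after incubation at 35 °C for 18–24 h. Ciprofloxacin and levofloxacin were run as comparators.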

[6] = test system: Escherichia coli; assay: Antibacterial activity against Escherichia coli 14-2 after 18 to 24 hrs by two-fold serial dilution method; in short: as §1
[7] = test system: Pseudomonas aeruginosa; assay: Antibacterial activity against Pseudomonas aeruginosa 14-16 after 18 to 24 hrs by two-fold serial dilution method; in short: as §1
[8] = test system: Klebsiella pneumoniae; assay: Antibacterial activity against extended-spectrum beta-lactamase producing Klebsiella pneumoniae 14-19 after 18 to 24 hrs by two-fold serial dilution method; in short: as §1
[9] = test system: Staphylococcus aureus; assay: Antibacterial activity against methicillin-sensitive Staphylococcus aureus 14-4 after 18 to 24 hrs by two-fold serial dilution method; in short: as §1
[10] = test system: Klebsiella pneumoniae; assay: Antibacterial activity against Klebsiella pneumoniae 14-1 after 18 to 24 hrs by two-fold serial dilution method; in short: as §1
[11] = test system: Staphylococcus epidermidis; assay: Antibacterial activity against methicillin-resistant Staphylococcus epidermidis 14-22 after 18 to 24 hrs by two-fold serial dilution method; in short: as §2
[12] = test system: Pseudomonas aeruginosa; assay: Antibacterial activity against Pseudomonas aeruginosa ATCC 27853 after 18 to 24 hrs by two-fold serial dilution method; in short: as §1
[13] = test system: Staphylococcus epidermidis; assay: Antibacterial activity against methicillin-resistant Staphylococcus epidermidis 14-37 after 18 to 24 hrs by two-fold serial dilution method; in short: as §2
[14] = test system: Pseudomonas aeruginosa; assay: Antibacterial activity against Pseudomonas aeruginosa 14-15 after 18 to 24 hrs by two-fold serial dilution method; in short: as §1
[15] = test system: Staphylococcus aureus; assay: Antibacterial activity against Staphylococcus aureus CMCC 26003 after 18 to 24 hrs by two-fold serial dilution method; in short: as §1
[16] = test system: Staphylococcus epidermidis; assay: Antibacterial activity against methicillin-resistant Staphylococcus epidermidis 14-39 after 18 to 24 hrs by two-fold serial dilution method; in short: as §2
[17] = test system: Escherichia coli; assay: Antibacterial activity against Escherichia coli 14-1 after 18 to 24 hrs by two-fold serial dilution method; in short: as §1
[18] = test system: Escherichia coli; assay: Antibacterial activity against extended-spectrum beta-lactamase producing Escherichia coli 14-2 after 18 to 24 hrs by two-fold serial dilution method; in short: as §1
[19] = test system: Klebsiella pneumoniae; assay: Antibacterial activity against extended-spectrum beta-lactamase producing Klebsiella pneumoniae 14-18 after 18 to 24 hrs by two-fold serial dilution method; in short: as §1
[20] = test system: Pseudomonas aeruginosa; assay: Antibacterial activity against Pseudomonas aeruginosa 14-9 after 18 to 24 hrs by two-fold serial dilution method; in short: as §1
[21] = test system: Escherichia coli; assay: Antibacterial activity against Escherichia coli ATCC 25922 after 18 to 24 hrs by two-fold serial dilution method; in short: as §1
[22] = test system: Klebsiella pneumoniae; assay: Antibacterial activity against extended-spectrum beta-lactamase producing Klebsiella pneumoniae 14-17 after 18 to 24 hrs by two-fold serial dilution method; in short: as §1
[23] = test system: Enterococcus faecium; assay: Antibacterial activity against Enterococcus faecium 14-2 after 18 to 24 hrs by two-fold serial dilution method; in short: as §1
[24] = test system: Enterococcus faecalis; assay: Antibacterial activity against Enterococcus faecalis 14-2 after 18 to 24 hrs by two-fold serial dilution method; in short: as §1
[25] = test system: Pseudomonas aeruginosa; assay: Antibacterial activity against Pseudomonas aeruginosa 14-14 after 18 to 24 hrs by two-fold serial dilution method; in short: as §1
[26] = test system: Klebsiella pneumoniae; assay: Antibacterial activity against Klebsiella pneumoniae 14-2 after 18 to 24 hrs by two-fold serial dilution method; in short: as §1
[27] = test system: Staphylococcus aureus; assay: Antibacterial activity against methicillin-sensitive Staphylococcus aureus 14-1 after 18 to 24 hrs by two-fold serial dilution method; in short: as §1
[28] = test system: Escherichia coli; assay: Antibacterial activity against extended-spectrum beta-lactamase producing Escherichia coli 14-1 after 18 to 24 hrs by two-fold serial dilution method; in short: as §1
[29] = test system: Staphylococcus epidermidis; assay: Antibacterial activity against methicillin-resistant Staphylococcus epidermidis 14-21 after 18 to 24 hrs by two-fold serial dilution method; in short: as §2
[30] = test system: Klebsiella pneumoniae; assay: Antibacterial activity against Klebsiella pneumoniae 14-3 after 18 to 24 hrs by two-fold serial dilution method; in short: as §1
[31] = test system: Enterococcus faecium; assay: Antibacterial activity against Enterococcus faecium 14-5 after 18 to 24 hrs by two-fold serial dilution method; in short: as §1
[32] = test system: Enterococcus faecium; assay: Antibacterial activity against Enterococcus faecium 14-6 after 18 to 24 hrs by two-fold serial dilution method; in short: as §1
[33] = test system: Staphylococcus aureus; assay: Antibacterial activity against methicillin-resistant Staphylococcus aureus 14-4 after 18 to 24 hrs by two-fold serial dilution method; in short: as §2
[34] = test system: Staphylococcus aureus; assay: Antibacterial activity against methicillin-sensitive Staphylococcus aureus 14-3 after 18 to 24 hrs by two-fold serial dilution method; in short: as §1
[35] = test system: Streptococcus pneumoniae; assay: Antibacterial activity against methicillin-resistant Streptococcus pneumoniae ATCC 19615 after 18 to 24 hrs by two-fold serial dilution method; in short: as §2

Compound	MIC [2]	MIC [3]	MIC [4]	MIC [5]	MIC [6]	MIC [7]	MIC [8]	MIC [9]	MIC [10]	MIC [11]	MIC [12]	MIC [13]	MIC [14]	MIC [15]	MIC [16]	MIC [17]	MIC [18]	MIC [19]	MIC [20]	MIC [21]	other results
NNC(=O)c1ccncc1 [ISONIAZID]	–	–	–	–	–	–	–	–	–	–	–	–	–	–	–	–	–	–	–	–	MIC90 [1]: 0.05 mg/L (≈ 0.365 µM)
CO/N=C1/CN(c2nc3c(cc2F)c(=O)c(C(=O)O)cn3C2CC2)CC1(C)CNC1CC1 (centres undefined)	> 128 mg/L	16 mg/L (≈ 36.1 µM)	16 mg/L (≈ 36.1 µM)	4 mg/L (≈ 9.02 µM)	> 128 mg/L	64 mg/L (≈ 144 µM)	64 mg/L (≈ 144 µM)	0.5 mg/L (≈ 1.13 µM)	64 mg/L (≈ 144 µM)	2 mg/L (≈ 4.51 µM)	32 mg/L (≈ 72.2 µM)	4 mg/L (≈ 9.02 µM)	64 mg/L (≈ 144 µM)	< 0.008 mg/L	2 mg/L (≈ 4.51 µM)	> 128 mg/L	> 128 mg/L	64 mg/L (≈ 144 µM)	16 mg/L (≈ 36.1 µM)	0.5 mg/L (≈ 1.13 µM)	MIC [22]: 64 mg/L (≈ 144 µM); MIC [23]: 4 mg/L (≈ 9.02 µM); MIC [24]: 0.5 mg/L (≈ 1.13 µM); MIC [25]: 64 mg/L (≈ 144 µM); MIC [26]: 128 mg/L (≈ 289 µM); MIC [27]: 0.5 mg/L (≈ 1.13 µM); MIC [28]: 32 mg/L (≈ 72.2 µM); MIC [29]: 4 mg/L (≈ 9.02 µM); MIC [30]: > 128 mg/L; MIC [31]: 4 mg/L (≈ 9.02 µM); MIC [32]: 2 mg/L (≈ 4.51 µM); MIC [33]: 4 mg/L (≈ 9.02 µM); MIC [34]: 0.25 mg/L (≈ 0.564 µM); MIC [35]: 0.25 mg/L (≈ 0.564 µM)
CO[C@H]1/C=C/O[C@@]2(C)Oc3c(C)c(O)c4c(O)c(c(/C=N/N5CCN(C)CC5)c(O)c4c3C2=O)NC(=O)/C(C)=C\C=C\[C@H](C)[C@H](O)[C@@H](C)[C@@H](O)[C@@H](C)[C@H](OC(C)=O)[C@@H]1C [RIFAMPIN]	–	–	–	–	–	–	–	–	–	–	–	–	–	–	–	–	–	–	–	–	MIC90 [1]: 0.05 mg/L (≈ 0.0608 µM)
C[C@H]1COc2c(N3C/C(=N/OCc4ccccc4)C(CNC4CC4)C3)c(F)cc3c(=O)c(C(=O)O)cn1c23 (some centres undefined)	64 mg/L (≈ 123 µM)	8 mg/L (≈ 15.4 µM)	16 mg/L (≈ 30.7 µM)	4 mg/L (≈ 7.68 µM)	> 64 mg/L	32 mg/L (≈ 61.5 µM)	64 mg/L (≈ 123 µM)	0.06 mg/L (≈ 0.115 µM)	32 mg/L (≈ 61.5 µM)	4 mg/L (≈ 7.68 µM)	32 mg/L (≈ 61.5 µM)	2 mg/L (≈ 3.84 µM)	64 mg/L (≈ 123 µM)	< 0.008 mg/L	4 mg/L (≈ 7.68 µM)	> 64 mg/L	> 64 mg/L	32 mg/L (≈ 61.5 µM)	16 mg/L (≈ 30.7 µM)	1 mg/L (≈ 1.92 µM)	MIC [22]: 32 mg/L (≈ 61.5 µM); MIC [23]: 4 mg/L (≈ 7.68 µM); MIC [24]: 0.5 mg/L (≈ 0.961 µM); MIC [25]: 64 mg/L (≈ 123 µM); MIC [26]: 64 mg/L (≈ 123 µM); MIC [27]: 2 mg/L (≈ 3.84 µM); MIC [28]: 2 mg/L (≈ 3.84 µM); MIC [29]: 8 mg/L (≈ 15.4 µM); MIC [30]: 64 mg/L (≈ 123 µM); MIC [31]: 8 mg/L (≈ 15.4 µM); MIC [32]: 16 mg/L (≈ 30.7 µM); MIC [33]: 4 mg/L (≈ 7.68 µM); MIC [34]: 0.125 mg/L (≈ 0.24 µM); MIC [35]: 0.125 mg/L (≈ 0.24 µM)
CC1(CNC2CC2)CN(c2nc3c(cc2F)c(=O)c(C(=O)O)cn3[C@@H]2C[C@@H]2F)C/C1=N/OCc1ccccc1 (some centres undefined)	> 64 mg/L	64 mg/L (≈ 119 µM)	64 mg/L (≈ 119 µM)	16 mg/L (≈ 29.8 µM)	> 64 mg/L	64 mg/L (≈ 119 µM)	> 64 mg/L	8 mg/L (≈ 14.9 µM)	64 mg/L (≈ 119 µM)	16 mg/L (≈ 29.8 µM)	64 mg/L (≈ 119 µM)	16 mg/L (≈ 29.8 µM)	64 mg/L (≈ 119 µM)	0.125 mg/L (≈ 0.233 µM)	32 mg/L (≈ 59.5 µM)	> 64 mg/L	> 64 mg/L	64 mg/L (≈ 119 µM)	32 mg/L (≈ 59.5 µM)	4 mg/L (≈ 7.44 µM)	MIC [22]: 64 mg/L (≈ 119 µM); MIC [23]: 16 mg/L (≈ 29.8 µM); MIC [24]: 2 mg/L (≈ 3.72 µM); MIC [25]: 64 mg/L (≈ 119 µM); MIC [26]: 64 mg/L (≈ 119 µM); MIC [27]: 8 mg/L (≈ 14.9 µM); MIC [28]: 32 mg/L (≈ 59.5 µM); MIC [29]: 16 mg/L (≈ 29.8 µM); MIC [30]: 64 mg/L (≈ 119 µM); MIC [31]: 32 mg/L (≈ 59.5 µM); MIC [32]: 32 mg/L (≈ 59.5 µM); MIC [33]: 16 mg/L (≈ 29.8 µM); MIC [34]: 2 mg/L (≈ 3.72 µM); MIC [35]: 1 mg/L (≈ 1.86 µM)
